Experimental data published in ChEMBL document CHEMBL2407075, “Sulphonamido-quinoxalines: search for anticancer agent” (Eur J Med Chem, 2013).

Tested on: MDA-MB-435
Test: Growth inhibition of human MDA-MB-435 cells at 10 uM after 48 hrs by sulforhodamine B assay
Format: functional
Details: MDA-MB-435, 48 h, read-out: GI
Method in brief: (§1)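 Single-dose screen at 10 µM across the NCI 60 panel. Cells in RPMI 1640 with 5% FBS and 2 mM L-glutamine, plated at 5000–40,000/well and preincubated 24 h at 37 °C, 5% CO2. Drug in DMSO, 48 h exposure. Fixed with TCA, stained with SRB, A515 read. Percent growth is taken relative to untreated control, and inhibition is 100 minus growth.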

Compound | inhibition of growth at 10 µM
CC(=S)NS(=O)(=O)c1ccc2nc(-c3ccccc3)c(-c3ccccc3)nc2c1 | 4.73%

Tested on: not listed separately
Test: Growth inhibition of human EKVX cells at 10 uM after 48 hrs by sulforhodamine B assay
Format: functional
Details: read-out: GI
Method in brief: (§2)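 NCI-60 one-dose primary screen at a single 10 µM concentration. Cells in RPMI 1640 with 5% FBS, preincubated 24 h at 37 °C, 5% CO2. Drug exposure 48 h, then TCA fixation, SRB staining and absorbance at 515 nm. Percent growth calculated against time-zero and untreated control wells, then converted to percent growth inhibition.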

Compound | inhibition of growth at 10 µM
CC(=S)NS(=O)(=O)c1ccc2nc(-c3ccccc3)c(-c3ccccc3)nc2c1 | 8.53%

Tested on: U-251
Test: Growth inhibition of human U251 cells at 10 uM after 48 hrs by sulforhodamine B assay
Format: functional
Details: U-251, 48 h, read-out: GI
Method in brief: as §1

Compound | inhibition of growth at 10 µM
CC(=S)NS(=O)(=O)c1ccc2nc(-c3ccccc3)c(-c3ccccc3)nc2c1 | 10.3%

Tested on: NCI-H522
Test: Growth inhibition of human NCI-H522 cells at 10 uM after 48 hrs by sulforhodamine B assay
Format: functional
Details: NCI-H522, 48 h, read-out: GI
Method in brief: as §1

Compound | inhibition of growth at 10 µM
CC(=S)NS(=O)(=O)c1ccc2nc(-c3ccccc3)c(-c3ccccc3)nc2c1 | 3.73%

Tested on: NCI-H322M
Test: Growth inhibition of human NCI-H322M cells at 10 uM after 48 hrs by sulforhodamine B assay
Format: functional
Details: read-out: GI
Method in brief: as §1

Compound | inhibition of growth at 10 µM
CC(=S)NS(=O)(=O)c1ccc2nc(-c3ccccc3)c(-c3ccccc3)nc2c1 | 17.8%

Tested on: MOLT-4
Test: Growth inhibition of human MOLT4 cells at 10 uM after 48 hrs by sulforhodamine B assay
Format: functional
Details: MOLT-4, 48 h, read-out: GI
Method in brief: as §1

Compound | inhibition of growth at 10 µM
CC(=S)NS(=O)(=O)c1ccc2nc(-c3ccccc3)c(-c3ccccc3)nc2c1 | 20.5%

Tested on: MDA-MB-468
Test: Growth inhibition of human MDA-MB-468 cells at 10 uM after 48 hrs by sulforhodamine B assay
Format: functional
Details: MDA-MB-468, 48 h, read-out: GI
Method in brief: as §1

Compound | inhibition of growth at 10 µM
CC(=S)NS(=O)(=O)c1ccc2nc(-c3ccccc3)c(-c3ccccc3)nc2c1 | 23.7%

Tested on: SK-OV-3
Test: Growth inhibition of human SKOV3 cells at 10 uM after 48 hrs by sulforhodamine B assay
Format: functional
Details: SK-OV-3, 48 h, read-out: GI
Method in brief: as §1

Compound | inhibition of growth at 10 µM
CC(=S)NS(=O)(=O)c1ccc2nc(-c3ccccc3)c(-c3ccccc3)nc2c1 | 4.85%

Tested on: not listed separately
Test: Growth inhibition of human Hs 578T cells at 10 uM after 48 hrs by sulforhodamine B assay
Format: functional
Details: read-out: GI
Method in brief: as §2

Compound | inhibition of growth at 10 µM
CC(=S)NS(=O)(=O)c1ccc2nc(-c3ccccc3)c(-c3ccccc3)nc2c1 | 20.8%

Tested on: UACC-257
Test: Growth inhibition of human UACC257 cells at 10 uM after 48 hrs by sulforhodamine B assay
Format: functional
Details: UACC-257, 48 h, read-out: GI
Method in brief: as §1

Compound | inhibition of growth at 10 µM
CC(=S)NS(=O)(=O)c1ccc2nc(-c3ccccc3)c(-c3ccccc3)nc2c1 | 2.23%

Tested on: NCI-H226
Test: Growth inhibition of human NCI-H226 cells at 10 uM after 48 hrs by sulforhodamine B assay
Format: functional
Details: NCI-H226, 48 h, read-out: GI
Method in brief: as §1

Compound | inhibition of growth at 10 µM
CC(=S)NS(=O)(=O)c1ccc2nc(-c3ccccc3)c(-c3ccccc3)nc2c1 | 53.6%

Tested on: HCT-116
Test: Growth inhibition of human HCT116 cells at 10 uM after 48 hrs by sulforhodamine B assay
Format: functional
Details: HCT-116, 48 h, read-out: GI
Method in brief: as §2

Compound | inhibition of growth at 10 µM
CC(=S)NS(=O)(=O)c1ccc2nc(-c3ccccc3)c(-c3ccccc3)nc2c1 | 14.5%

Tested on: K562
Test: Growth inhibition of human K562 cells at 10 uM after 48 hrs by sulforhodamine B assay
Format: functional
Details: K562, 48 h, read-out: GI
Method in brief: as §1

Compound | inhibition of growth at 10 µM
CC(=S)NS(=O)(=O)c1ccc2nc(-c3ccccc3)c(-c3ccccc3)nc2c1 | 26.8%

Tested on: SK-MEL-28
Test: Growth inhibition of human SK-MEL-28 cells at 10 uM after 48 hrs by sulforhodamine B assay
Format: functional
Details: SK-MEL-28, 48 h, read-out: GI
Method in brief: as §1

Compound | inhibition of growth at 10 µM
CC(=S)NS(=O)(=O)c1ccc2nc(-c3ccccc3)c(-c3ccccc3)nc2c1 | 1.73%

Tested on: M14
Test: Growth inhibition of human M14 cells at 10 uM after 48 hrs by sulforhodamine B assay
Format: functional
Details: M14, 48 h, read-out: GI
Method in brief: as §1

Compound | inhibition of growth at 10 µM
CC(=S)NS(=O)(=O)c1ccc2nc(-c3ccccc3)c(-c3ccccc3)nc2c1 | 2.85%

Tested on: 786-0
Test: Growth inhibition of human 786-0 cells at 10 uM after 48 hrs by sulforhodamine B assay
Format: functional
Details: 786-0, 48 h, read-out: GI
Method in brief: (§3)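 Single-dose NCI-60 prescreen at 10 µM for 48 h at 37 °C and 5% CO2, using cells grown in RPMI 1640 with 5% FBS and 2 mM glutamine. Protein was measured by SRB after TCA fixation: 10% final for adherent lines, 16% for suspension lines. Absorbance was read at 515 nm. Percent growth inhibition was obtained by subtracting percent growth from 100.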

Compound | inhibition of growth at 10 µM
CC(=S)NS(=O)(=O)c1ccc2nc(-c3ccccc3)c(-c3ccccc3)nc2c1 | 2.83%

Tested on: HL-60(TB)
Test: Growth inhibition of human HL-60(TB) cells at 10 uM after 48 hrs by sulforhodamine B assay
Format: functional
Details: HL-60, 48 h, read-out: GI
Method in brief: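 Single-dose NCI-60 primary screen at 10 µM, 48 h exposure, SRB read-out. Growth percentage of treated versus untreated cells was recorded and given as percent inhibition by subtraction.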

Compound | inhibition of growth at 10 µM
CC(=S)NS(=O)(=O)c1ccc2nc(-c3ccccc3)c(-c3ccccc3)nc2c1 | 35.3%

Tested on: SF-295
Test: Growth inhibition of human SF295 cells at 10 uM after 48 hrs by sulforhodamine B assay
Format: functional
Details: SF-295, 48 h, read-out: GI
Method in brief: as §1

Compound | inhibition of growth at 10 µM
CC(=S)NS(=O)(=O)c1ccc2nc(-c3ccccc3)c(-c3ccccc3)nc2c1 | 5.83%

Tested on: IGROV-1
Test: Growth inhibition of human IGROV1 cells at 10 uM after 48 hrs by sulforhodamine B assay
Format: functional
Details: IGROV-1, 48 h, read-out: GI
Method in brief: as §1

Compound | inhibition of growth at 10 µM
CC(=S)NS(=O)(=O)c1ccc2nc(-c3ccccc3)c(-c3ccccc3)nc2c1 | 14.8%

Tested on: SW-620
Test: Growth inhibition of human SW620 cells at 10 uM after 48 hrs by sulforhodamine B assay
Format: functional
Details: SW-620, 48 h, read-out: GI
Method in brief: as §1

Compound | inhibition of growth at 10 µM
CC(=S)NS(=O)(=O)c1ccc2nc(-c3ccccc3)c(-c3ccccc3)nc2c1 | 3.84%

Tested on: SNB-75
Test: Growth inhibition of human SNB75 cells at 10 uM after 48 hrs by sulforhodamine B assay
Format: functional
Details: SNB-75, 48 h, read-out: GI
Method in brief: as §1

Compound | inhibition of growth at 10 µM
CC(=S)NS(=O)(=O)c1ccc2nc(-c3ccccc3)c(-c3ccccc3)nc2c1 | 26.9%

Tested on: RXF 393
Test: Growth inhibition of human RXF393 cells at 10 uM after 48 hrs by sulforhodamine B assay
Format: functional
Details: RXF 393, 48 h, read-out: GI
Method in brief: as §1

Compound | inhibition of growth at 10 µM
CC(=S)NS(=O)(=O)c1ccc2nc(-c3ccccc3)c(-c3ccccc3)nc2c1 | 14.5%

Tested on: COLO 205
Test: Growth inhibition of human COLO205 cells at 10 uM after 48 hrs by sulforhodamine B assay
Format: functional
Details: COLO 205, 48 h, read-out: GI
Method in brief: as §3

Compound | inhibition of growth at 10 µM
CC(=S)NS(=O)(=O)c1ccc2nc(-c3ccccc3)c(-c3ccccc3)nc2c1 | 4.64%

Tested on: not listed separately
Test: Oral bioavailability in human
Format: ADME, organism-based
Details: in silico prediction

Compound | bioavailability
CC(=S)NS(=O)(=O)c1ccc2nc(-c3ccccc3)c(-c3ccccc3)nc2c1 | 94.7%

Tested on: A549
Test: Growth inhibition of human A549/ATCC cells at 10 uM after 48 hrs by sulforhodamine B assay
Format: functional
Details: A549, 48 h, read-out: GI
Method in brief: as §3

Compound | inhibition of growth at 10 µM
CC(=S)NS(=O)(=O)c1ccc2nc(-c3ccccc3)c(-c3ccccc3)nc2c1 | 7.74%

Tested on: OVCAR-4
Test: Growth inhibition of human OVCAR4 cells at 10 uM after 48 hrs by sulforhodamine B assay
Format: functional
Details: OVCAR-4, 48 h, read-out: GI
Method in brief: as §1

Compound | inhibition of growth at 10 µM
CC(=S)NS(=O)(=O)c1ccc2nc(-c3ccccc3)c(-c3ccccc3)nc2c1 | 13.4%

Tested on: TK-10
Test: Growth inhibition of human TK10 cells at 10 uM after 48 hrs by sulforhodamine B assay
Format: functional
Details: TK-10, 48 h, read-out: GI
Method in brief: as §1

Compound | inhibition of growth at 10 µM
CC(=S)NS(=O)(=O)c1ccc2nc(-c3ccccc3)c(-c3ccccc3)nc2c1 | 6.93%

Tested on: SNB-19
Test: Growth inhibition of human SNB19 cells at 10 uM after 48 hrs by sulforhodamine B assay
Format: functional
Details: SNB-19, 48 h, read-out: GI
Method in brief: as §1

Compound | inhibition of growth at 10 µM
CC(=S)NS(=O)(=O)c1ccc2nc(-c3ccccc3)c(-c3ccccc3)nc2c1 | 2.12%

Tested on: HOP-62
Test: Growth inhibition of human HOP62 cells at 10 uM after 48 hrs by sulforhodamine B assay
Format: functional
Details: HOP-62, 48 h, read-out: GI
Method in brief: as §2

Compound | inhibition of growth at 10 µM
CC(=S)NS(=O)(=O)c1ccc2nc(-c3ccccc3)c(-c3ccccc3)nc2c1 | 2.84%

Tested on: DU-145
Test: Growth inhibition of human DU145 cells at 10 uM after 48 hrs by sulforhodamine B assay
Format: functional
Details: DU-145, 48 h, read-out: GI
Method in brief: as §3

Compound | inhibition of growth at 10 µM
CC(=S)NS(=O)(=O)c1ccc2nc(-c3ccccc3)c(-c3ccccc3)nc2c1 | 2.63%

Tested on: OVCAR-8
Test: Growth inhibition of human OVCAR8 cells at 10 uM after 48 hrs by sulforhodamine B assay
Format: functional
Details: OVCAR-8, 48 h, read-out: GI
Method in brief: as §1

Compound | inhibition of growth at 10 µM
CC(=S)NS(=O)(=O)c1ccc2nc(-c3ccccc3)c(-c3ccccc3)nc2c1 | 3.93%

Tested on: MDA-MB-231
Test: Growth inhibition of human MDA-MB-231 cells at 10 uM after 48 hrs by sulforhodamine B assay
Format: functional
Details: MDA-MB-231, 48 h, read-out: GI
Method in brief: as §1

Compound | inhibition of growth at 10 µM
CC(=S)NS(=O)(=O)c1ccc2nc(-c3ccccc3)c(-c3ccccc3)nc2c1 | 14.8%

Tested on: BT-549
Test: Growth inhibition of human BT549 cells at 10 uM after 48 hrs by sulforhodamine B assay
Format: functional
Details: BT-549, 48 h, read-out: GI
Method in brief: as §3

Compound | inhibition of growth at 10 µM
CC(=S)NS(=O)(=O)c1ccc2nc(-c3ccccc3)c(-c3ccccc3)nc2c1 | 2.74%
